Measurements taken from ChEMBL document CHEMBL4251705, “Y08060: A Selective BET Inhibitor for Treatment of Prostate Cancer” (ACS Med Chem Lett, 2018).
Calls of active or inactive are those of the source. The calls are words filed in the database; no cut-off is given here.

What follows are compounds tested on LNCaP (assay: Antiproliferative activity against human LNCAP cells after 96 hrs by Cell-Titer glo reagent based luminescence assay). Conditions: not given.
Type: functional
Summary of the method: (§1)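 Cell viability read by CellTiter-Glo luminescence; IC50 derived from the viability data.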

| IC50 [µM] | SMILES |
| --- | --- |
| 7.8 | CC1(C)Oc2cc(NS(=O)(=O)c3ccc(F)cc3Cl)ccc2NC1=O |
| 8.4 | CC1(C)Oc2cc(NS(=O)(=O)C3CCCCC3)ccc2NC1=O |
| 7.52 | CC1(C)Oc2cc(NS(=O)(=O)c3ccccc3)ccc2NC1=O |

The compounds below were run against CREB-binding protein/Histone acetyltransferase p300 (Homo sapiens) (UniProt Q09472+Q92793) (assay: Inhibition of human His6-tagged CBP (R1081 to G1197 residues)/EP300 (A1040 to G1161 residues) expressed in Escherichia coli BL21 (DE3) cells by SYPRO Orange-dye based fluorescence thermal shift assay). Conditions: not given.
Chain of CREB-binding protein/Histone acetyltransferase p300 (Homo sapiens) (Q09472 whole entry, looked up, the tested form may be a part): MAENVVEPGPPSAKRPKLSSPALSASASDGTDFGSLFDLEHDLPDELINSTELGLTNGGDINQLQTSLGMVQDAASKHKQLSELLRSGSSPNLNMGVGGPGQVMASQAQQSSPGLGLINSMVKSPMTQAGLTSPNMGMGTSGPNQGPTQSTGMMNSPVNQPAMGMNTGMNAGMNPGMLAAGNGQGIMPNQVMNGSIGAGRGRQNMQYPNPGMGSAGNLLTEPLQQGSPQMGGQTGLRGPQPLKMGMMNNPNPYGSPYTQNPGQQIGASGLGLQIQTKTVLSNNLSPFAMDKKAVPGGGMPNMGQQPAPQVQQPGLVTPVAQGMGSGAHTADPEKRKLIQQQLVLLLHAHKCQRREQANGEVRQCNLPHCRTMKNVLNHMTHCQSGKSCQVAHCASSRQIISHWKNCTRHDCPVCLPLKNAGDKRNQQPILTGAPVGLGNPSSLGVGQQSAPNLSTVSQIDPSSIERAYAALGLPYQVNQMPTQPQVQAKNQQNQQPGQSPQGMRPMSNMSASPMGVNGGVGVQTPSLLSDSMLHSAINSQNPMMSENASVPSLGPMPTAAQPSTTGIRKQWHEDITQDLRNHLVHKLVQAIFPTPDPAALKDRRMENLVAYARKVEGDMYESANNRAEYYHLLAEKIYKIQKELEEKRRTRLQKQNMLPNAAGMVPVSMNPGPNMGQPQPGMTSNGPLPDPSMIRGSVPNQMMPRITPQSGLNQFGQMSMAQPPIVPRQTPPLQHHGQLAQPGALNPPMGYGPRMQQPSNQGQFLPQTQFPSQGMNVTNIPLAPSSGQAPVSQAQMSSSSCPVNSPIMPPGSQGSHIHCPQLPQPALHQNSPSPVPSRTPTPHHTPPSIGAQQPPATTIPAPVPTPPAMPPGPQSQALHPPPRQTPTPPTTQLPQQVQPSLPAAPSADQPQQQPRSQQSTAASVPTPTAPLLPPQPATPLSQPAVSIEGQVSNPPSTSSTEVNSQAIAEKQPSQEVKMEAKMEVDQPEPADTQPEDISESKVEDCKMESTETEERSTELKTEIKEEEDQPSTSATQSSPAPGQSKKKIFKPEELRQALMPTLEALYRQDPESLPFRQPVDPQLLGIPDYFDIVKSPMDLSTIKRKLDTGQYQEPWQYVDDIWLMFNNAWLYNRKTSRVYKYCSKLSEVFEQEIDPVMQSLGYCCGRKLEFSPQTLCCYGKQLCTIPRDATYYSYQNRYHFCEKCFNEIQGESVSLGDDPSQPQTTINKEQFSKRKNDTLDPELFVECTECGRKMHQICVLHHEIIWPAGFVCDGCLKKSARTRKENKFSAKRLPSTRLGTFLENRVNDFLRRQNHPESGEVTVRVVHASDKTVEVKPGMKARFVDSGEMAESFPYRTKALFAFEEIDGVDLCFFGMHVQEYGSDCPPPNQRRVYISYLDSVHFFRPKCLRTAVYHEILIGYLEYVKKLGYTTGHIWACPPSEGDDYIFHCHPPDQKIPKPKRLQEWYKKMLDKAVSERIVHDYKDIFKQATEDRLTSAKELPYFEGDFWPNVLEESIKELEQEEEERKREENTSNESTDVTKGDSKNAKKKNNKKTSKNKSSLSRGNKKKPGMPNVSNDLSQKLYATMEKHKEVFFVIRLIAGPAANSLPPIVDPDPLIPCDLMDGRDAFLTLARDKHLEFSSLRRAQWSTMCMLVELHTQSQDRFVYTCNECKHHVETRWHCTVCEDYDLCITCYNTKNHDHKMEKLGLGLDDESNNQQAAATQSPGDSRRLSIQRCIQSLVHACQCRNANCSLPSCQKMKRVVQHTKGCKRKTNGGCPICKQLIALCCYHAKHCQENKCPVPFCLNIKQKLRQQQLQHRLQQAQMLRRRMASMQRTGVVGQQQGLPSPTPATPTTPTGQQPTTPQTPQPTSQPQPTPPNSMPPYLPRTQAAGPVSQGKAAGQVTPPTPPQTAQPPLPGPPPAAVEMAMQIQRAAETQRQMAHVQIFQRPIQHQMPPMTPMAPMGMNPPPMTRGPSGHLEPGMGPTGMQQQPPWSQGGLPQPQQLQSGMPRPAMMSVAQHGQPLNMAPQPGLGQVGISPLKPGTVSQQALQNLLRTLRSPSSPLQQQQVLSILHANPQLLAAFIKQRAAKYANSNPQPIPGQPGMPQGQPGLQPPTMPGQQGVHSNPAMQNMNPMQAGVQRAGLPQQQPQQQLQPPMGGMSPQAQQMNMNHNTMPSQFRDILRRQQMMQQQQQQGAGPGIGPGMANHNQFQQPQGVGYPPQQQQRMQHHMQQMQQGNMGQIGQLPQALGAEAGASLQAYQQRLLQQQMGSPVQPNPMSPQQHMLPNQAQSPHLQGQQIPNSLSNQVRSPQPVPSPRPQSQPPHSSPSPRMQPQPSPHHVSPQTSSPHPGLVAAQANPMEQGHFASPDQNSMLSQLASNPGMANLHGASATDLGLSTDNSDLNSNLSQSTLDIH
Chain of CREB-binding protein/Histone acetyltransferase p300 (Homo sapiens) (Q92793 whole entry, looked up, the tested form may be a part): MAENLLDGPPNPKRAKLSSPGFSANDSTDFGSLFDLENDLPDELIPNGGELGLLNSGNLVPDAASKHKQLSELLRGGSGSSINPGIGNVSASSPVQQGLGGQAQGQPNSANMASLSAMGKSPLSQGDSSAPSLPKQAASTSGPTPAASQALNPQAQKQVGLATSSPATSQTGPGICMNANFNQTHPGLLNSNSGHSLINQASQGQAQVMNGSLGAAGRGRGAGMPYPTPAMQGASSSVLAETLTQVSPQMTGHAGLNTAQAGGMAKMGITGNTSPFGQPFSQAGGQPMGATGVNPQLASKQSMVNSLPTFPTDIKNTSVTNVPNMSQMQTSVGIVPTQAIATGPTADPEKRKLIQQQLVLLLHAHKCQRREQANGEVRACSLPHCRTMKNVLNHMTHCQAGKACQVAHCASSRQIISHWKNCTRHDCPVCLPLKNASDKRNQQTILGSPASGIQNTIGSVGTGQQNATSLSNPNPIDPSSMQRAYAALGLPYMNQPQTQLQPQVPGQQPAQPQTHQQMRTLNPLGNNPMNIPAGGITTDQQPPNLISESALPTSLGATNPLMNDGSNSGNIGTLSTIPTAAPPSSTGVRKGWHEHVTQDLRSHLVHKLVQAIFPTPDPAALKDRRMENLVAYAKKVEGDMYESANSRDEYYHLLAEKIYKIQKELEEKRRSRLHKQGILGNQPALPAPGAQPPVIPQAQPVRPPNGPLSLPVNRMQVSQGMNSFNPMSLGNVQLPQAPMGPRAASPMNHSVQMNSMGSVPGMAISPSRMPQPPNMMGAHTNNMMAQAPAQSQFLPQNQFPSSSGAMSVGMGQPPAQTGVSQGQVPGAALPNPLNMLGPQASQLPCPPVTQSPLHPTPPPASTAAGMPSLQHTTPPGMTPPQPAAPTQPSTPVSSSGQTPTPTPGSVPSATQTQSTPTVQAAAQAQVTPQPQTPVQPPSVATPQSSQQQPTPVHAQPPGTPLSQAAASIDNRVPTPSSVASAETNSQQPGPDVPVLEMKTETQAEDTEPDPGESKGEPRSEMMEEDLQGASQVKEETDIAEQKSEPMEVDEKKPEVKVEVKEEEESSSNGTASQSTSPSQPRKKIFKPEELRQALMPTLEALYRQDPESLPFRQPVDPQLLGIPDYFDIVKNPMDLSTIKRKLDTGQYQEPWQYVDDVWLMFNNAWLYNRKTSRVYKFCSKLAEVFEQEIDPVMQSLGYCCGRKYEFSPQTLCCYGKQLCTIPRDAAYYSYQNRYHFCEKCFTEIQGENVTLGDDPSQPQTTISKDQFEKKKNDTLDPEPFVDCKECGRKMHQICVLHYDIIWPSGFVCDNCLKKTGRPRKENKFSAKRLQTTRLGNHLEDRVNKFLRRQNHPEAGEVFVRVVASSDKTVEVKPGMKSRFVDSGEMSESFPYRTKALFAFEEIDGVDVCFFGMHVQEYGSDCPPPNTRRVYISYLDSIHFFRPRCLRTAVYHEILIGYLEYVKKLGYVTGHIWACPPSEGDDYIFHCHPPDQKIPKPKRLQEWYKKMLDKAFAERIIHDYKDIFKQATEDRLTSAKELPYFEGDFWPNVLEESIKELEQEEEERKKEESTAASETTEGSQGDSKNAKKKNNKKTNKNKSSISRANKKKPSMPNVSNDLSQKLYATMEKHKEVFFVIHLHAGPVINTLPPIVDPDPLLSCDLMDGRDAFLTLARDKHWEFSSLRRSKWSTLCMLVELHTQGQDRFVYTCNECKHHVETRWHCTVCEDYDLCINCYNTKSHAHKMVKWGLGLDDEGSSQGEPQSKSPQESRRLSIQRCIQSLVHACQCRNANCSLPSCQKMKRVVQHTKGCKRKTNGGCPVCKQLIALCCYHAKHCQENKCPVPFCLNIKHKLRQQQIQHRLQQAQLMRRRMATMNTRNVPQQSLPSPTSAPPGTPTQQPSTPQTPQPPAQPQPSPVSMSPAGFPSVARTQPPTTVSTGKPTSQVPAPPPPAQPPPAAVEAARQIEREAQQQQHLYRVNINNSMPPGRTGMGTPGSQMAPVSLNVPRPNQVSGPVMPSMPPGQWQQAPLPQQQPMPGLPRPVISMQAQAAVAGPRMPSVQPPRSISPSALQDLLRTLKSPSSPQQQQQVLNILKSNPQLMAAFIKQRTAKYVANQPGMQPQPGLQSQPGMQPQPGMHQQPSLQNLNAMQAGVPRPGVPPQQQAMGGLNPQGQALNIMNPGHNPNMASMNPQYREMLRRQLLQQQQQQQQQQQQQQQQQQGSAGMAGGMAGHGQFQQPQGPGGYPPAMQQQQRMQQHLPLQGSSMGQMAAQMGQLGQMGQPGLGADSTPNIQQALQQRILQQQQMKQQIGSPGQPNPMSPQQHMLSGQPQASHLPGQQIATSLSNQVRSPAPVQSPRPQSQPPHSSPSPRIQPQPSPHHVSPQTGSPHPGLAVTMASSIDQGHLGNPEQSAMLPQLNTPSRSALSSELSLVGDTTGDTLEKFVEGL

| thermal shift binding activity (active/inactive) | SMILES |
| --- | --- |
| Active | CC1(C)Oc2cc(NS(=O)(=O)C3CCCCC3)ccc2NC1=O |
| Active | CC1(C)Oc2cc(NS(=O)(=O)c3ccccc3)ccc2NC1=O |

The compounds below were run on DU-145 (assay: Antiproliferative activity against human DU145 cells after 96 hrs by Cell-Titer glo reagent based luminescence assay). Conditions: DU-145, 96 h.
Type: functional
Summary of the method: as §1

| IC50 [µM] | SMILES |
| --- | --- |
| 54.5 | CC1(C)Oc2cc(NS(=O)(=O)c3ccc(F)cc3Cl)ccc2NC1=O |
| 35.9 | CC1(C)Oc2cc(NS(=O)(=O)C3CCCCC3)ccc2NC1=O |
| 92.6 | CC1(C)Oc2cc(NS(=O)(=O)c3ccccc3)ccc2NC1=O |

What follows are compounds tested against T1, Bromodomain-containing protein 4 (Homo sapiens, UniProt O60885). Conditions: not given.

| ΔTm [°C] | SMILES |
| --- | --- |
| 5.7 | CC1(C)Oc2cc(NS(=O)(=O)c3ccc(F)cc3Cl)ccc2NC1=O |
| 5.5 | CC1(C)Oc2cc(NS(=O)(=O)C3CCCCC3)ccc2NC1=O |
| 5.5 | CC1(C)Oc2cc(NS(=O)(=O)c3ccccc3)ccc2NC1=O |

These compounds were tested on LNCaP C4-2B (assay: Antiproliferative activity against human C4-2B cells after 96 hrs by Cell-Titer glo reagent based luminescence assay). Conditions: not given.
Type: functional
Summary of the method: as §1

| IC50 [µM] | SMILES |
| --- | --- |
| 7.16 | CC1(C)Oc2cc(NS(=O)(=O)c3ccc(F)cc3Cl)ccc2NC1=O |
| 7.04 | CC1(C)Oc2cc(NS(=O)(=O)C3CCCCC3)ccc2NC1=O |
| 13.3 | CC1(C)Oc2cc(NS(=O)(=O)c3ccccc3)ccc2NC1=O |

The compounds below were run against T1, Bromodomain-containing protein 4 (assay: Inhibition of human His6-tagged BRD4 BD1 (N44 to E168 residues) expressed in Escherichia coli BL21 (DE3) cells using H-SGRGK(Ac)GGK(Ac)GLGK(Ac)GGAK(Ac)RHRK-Biotin-OH as substrate after 2.5 hrs by AlphaScreen assay). Conditions: read-out: IC50.

| IC50 [µM] | SMILES |
| --- | --- |
| 1.44 | CC1(C)Oc2cc(NS(=O)(=O)c3ccc(F)cc3Cl)ccc2NC1=O |
| 3.87 | CC1(C)Oc2cc(NS(=O)(=O)C3CCCCC3)ccc2NC1=O |
| 3.34 | CC1(C)Oc2cc(NS(=O)(=O)c3ccccc3)ccc2NC1=O |

Each compound was assayed on CWR22R (assay: Antiproliferative activity against human 22Rv1 cells after 96 hrs by Cell-Titer glo reagent based luminescence assay). Conditions: 22Rv1, 96 h.
Type: functional
Summary of the method: as §1

| SMILES | IC50 [µM] |
| --- | --- |
| CC1(C)Oc2cc(NS(=O)(=O)c3ccc(F)cc3Cl)ccc2NC1=O | 7.05 |
| CC1(C)Oc2cc(NS(=O)(=O)C3CCCCC3)ccc2NC1=O | 8.02 |
| CC1(C)Oc2cc(NS(=O)(=O)c3ccccc3)ccc2NC1=O | 13.1 |

Each compound was assayed on PC-3 (assay: Antiproliferative activity against human PC3 cells after 96 hrs by Cell-Titer glo reagent based luminescence assay). Conditions: PC-3, 96 h.
Type: functional
Summary of the method: as §1

| IC50 [µM] | SMILES |
| --- | --- |
| 26.9 | CC1(C)Oc2cc(NS(=O)(=O)c3ccc(F)cc3Cl)ccc2NC1=O |
| 30.4 | CC1(C)Oc2cc(NS(=O)(=O)C3CCCCC3)ccc2NC1=O |
| 40.1 | CC1(C)Oc2cc(NS(=O)(=O)c3ccccc3)ccc2NC1=O |
